Structures can show the parent of a compound that is named as a salt.

System in the first assay: not listed separately
Put plainly: Antiplatelet aggregation activity against platelet-activating factor-induced pig platelet aggregation after 5 mins by aggregometer. In kind it is functional, cell-based. To be noted: Sus scrofa. An outline of the steps: (§1)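 Pig blood from six pigs was spun at 1000 rpm for 10 min to give PRP, then at 1500g for 10 min to give PPP. PRP was adjusted to 2 × 10⁸ platelets/mL with autologous PPP. Test agent or NS was added at final 100 µM–1 nM. Agonists were at final concentrations of ADP 10 µM, AA 350 µM, PAF 0.1 µM and thrombin 0.1 U/mL. Light-transmission peak was read at 37 °C over 5 min, in sextuplicate. IC50 was taken from the concentration–inhibition curve.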
For orientation: IC50 means the concentration that inhibits the measured activity by half. With `C[C@H](N)C(=O)N1Cc2[nH]c3ccccc3c2C[C@H]1C(=O)O`, the IC50 is 13.6 nM.

Regarding `N[C@@H](Cc1ccccc1)C(=O)N1Cc2[nH]c3ccccc3c2C[C@H]1C(=O)O`, the IC50 turned out to be 19 nM.

Molecule `CC(C)[C@H](N)C(=O)N1Cc2[nH]c3ccccc3c2C[C@H]1C(=O)O` showed an IC50 of 17.7 nM.

In the case of `N[C@@H](CO)C(=O)N1Cc2[nH]c3ccccc3c2C[C@H]1C(=O)O`, the IC50 amounted to 16.1 nM.

`N[C@@H](Cc1ccc(O)cc1)C(=O)N1Cc2[nH]c3ccccc3c2C[C@H]1C(=O)O`: the midpoint of inhibition, the IC50, lay at 15.1 nM.

`C[C@@H](O)[C@H](N)C(=O)N1Cc2[nH]c3ccccc3c2C[C@H]1C(=O)O` gave an IC50 of 14.8 nM.

The subject of the next assay is Platelet. Put plainly: Ratio of IC50 for platelet-activating factor-induced pig platelet aggregation to IC50 for ADP-induced pig platelet aggregation.
Conditions: not given
In kind it is functional, Sus scrofa. An outline of the steps: (§2)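 Fold ratios of IC50 values. Each IC50 came from pig PRP (2 × 10⁸ platelets/mL) light-transmission aggregometry at 37 °C for 5 min, in sextuplicate, with final ADP 10 µM, AA 350 µM, PAF 0.1 µM or thrombin 0.1 U/mL.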
As for `C[C@H](N)C(=O)N1Cc2[nH]c3ccccc3c2C[C@H]1C(=O)O`, the Ratio IC50 was 2.

Turning to `N[C@@H](Cc1ccccc1)C(=O)N1Cc2[nH]c3ccccc3c2C[C@H]1C(=O)O`, the Ratio IC50 was 1.9.

As to `CC(C)[C@H](N)C(=O)N1Cc2[nH]c3ccccc3c2C[C@H]1C(=O)O`, the Ratio IC50 worked out at 2.3.

`N[C@@H](CO)C(=O)N1Cc2[nH]c3ccccc3c2C[C@H]1C(=O)O`: the Ratio IC50 was determined as 1.9.

`N[C@@H](Cc1ccc(O)cc1)C(=O)N1Cc2[nH]c3ccccc3c2C[C@H]1C(=O)O`: the Ratio IC50 was 1.9.

As to `C[C@@H](O)[C@H](N)C(=O)N1Cc2[nH]c3ccccc3c2C[C@H]1C(=O)O`, the Ratio IC50 was found to be 1.9.

Another assay deals with Rattus norvegicus. Nature of the assay: Antithrombotic activity in Wistar rat arterioveinos cannula model assessed as reduction of thrombus weight at 100 nmol/kg, iv.
Conditions: not given
The assay is classed as functional. An outline of the steps: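 Male Wistar rats, 250–300 g. Agents were dissolved in NS and kept on ice. Heparin sodium was injected into a thread-containing polyethylene cannula, then NS or agent was injected intravenously. The cannula joined the right carotid artery to the left jugular vein, and blood flowed through it for 15 min. Wet thrombus weight on the thread was recorded as mean ± SD, n = 12.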
Turning to `C[C@H](N)C(=O)N1Cc2[nH]c3ccccc3c2C[C@H]1C(=O)O`, the Thrombus weight stood at 14.61 mg.

As to `N[C@@H](Cc1ccccc1)C(=O)N1Cc2[nH]c3ccccc3c2C[C@H]1C(=O)O`, the Thrombus weight amounted to 17.25 mg.

Consider `CC(C)[C@H](N)C(=O)N1Cc2[nH]c3ccccc3c2C[C@H]1C(=O)O`, for which the Thrombus weight amounted to 18.56 mg.

For `N[C@@H](CO)C(=O)N1Cc2[nH]c3ccccc3c2C[C@H]1C(=O)O`, the Thrombus weight is given as 16.25 mg.

As to `N[C@@H](Cc1ccc(O)cc1)C(=O)N1Cc2[nH]c3ccccc3c2C[C@H]1C(=O)O`, the Thrombus weight was 15.49 mg.

For the molecule `C[C@@H](O)[C@H](N)C(=O)N1Cc2[nH]c3ccccc3c2C[C@H]1C(=O)O`, the Thrombus weight is on record as 15.72 mg.

A further assay has as its system Platelet. Nature of the assay: Ratio of TCCA IC50 to compound IC50 for ADP-induced pig platelet aggregation. In kind it is functional, Sus scrofa.
Conditions: not given
In a few lines:
as §2
On to `C[C@H](N)C(=O)N1Cc2[nH]c3ccccc3c2C[C@H]1C(=O)O`, for which the Ratio IC50 is 104.

Regarding `N[C@@H](Cc1ccccc1)C(=O)N1Cc2[nH]c3ccccc3c2C[C@H]1C(=O)O`, the Ratio IC50 turned out to be 72.

As to `CC(C)[C@H](N)C(=O)N1Cc2[nH]c3ccccc3c2C[C@H]1C(=O)O`, the Ratio IC50 turned out to be 90.

Regarding `N[C@@H](CO)C(=O)N1Cc2[nH]c3ccccc3c2C[C@H]1C(=O)O`, the Ratio IC50 is 81.

Turning to `N[C@@H](Cc1ccc(O)cc1)C(=O)N1Cc2[nH]c3ccccc3c2C[C@H]1C(=O)O`, the Ratio IC50 was 90.

As for `C[C@@H](O)[C@H](N)C(=O)N1Cc2[nH]c3ccccc3c2C[C@H]1C(=O)O`, the Ratio IC50 came to 90.

System in the next assay: not listed separately
Put plainly: Antiplatelet aggregation activity against thrombin-induced pig platelet aggregation after 5 mins by aggregometer. To be noted: Sus scrofa. The assay is classed as functional, cell-based. An outline of the steps:
as §1
As to `C[C@H](N)C(=O)N1Cc2[nH]c3ccccc3c2C[C@H]1C(=O)O`, 27.4 nM corresponded to half-maximal inhibition (IC50).

`N[C@@H](Cc1ccccc1)C(=O)N1Cc2[nH]c3ccccc3c2C[C@H]1C(=O)O` yielded an IC50 of 30.2 nM.

`CC(C)[C@H](N)C(=O)N1Cc2[nH]c3ccccc3c2C[C@H]1C(=O)O`: 32.5 nM corresponded to half-maximal inhibition (IC50).

In turn, `N[C@@H](CO)C(=O)N1Cc2[nH]c3ccccc3c2C[C@H]1C(=O)O` showed a half-maximal inhibitory concentration (IC50) of 30.8 nM.

In turn, `N[C@@H](Cc1ccc(O)cc1)C(=O)N1Cc2[nH]c3ccccc3c2C[C@H]1C(=O)O` registered a half-maximal inhibitory concentration (IC50) of 28.4 nM.

Turning to `C[C@@H](O)[C@H](N)C(=O)N1Cc2[nH]c3ccccc3c2C[C@H]1C(=O)O`, the 50% inhibitory concentration (IC50) is 27.8 nM.

System in the next assay: not listed separately
Nature of the assay: Antiplatelet aggregation activity against collagen-induced platelet. In kind it is functional, cell-based.
Conditions: not given
With `COc1ccc2c3c([nH]c2c1)C(C)=NCC3` [HARMALINE], the IC50 was > 130000 nM.

As for `CC1=NCCc2c1[nH]c1cc(O)ccc21` [HARMALOL], the IC50 was > 130000 nM.

Turning to `Cc1nccc2c1[nH]c1ccccc12` [HARMAN], the half-inhibitory concentration (IC50) is > 130000 nM.

As for `COc1ccc2c(c1)[nH]c1c(C)nccc12` [HARMINE], the IC50 is > 130000 nM.

As for `Cc1nccc2c1[nH]c1cc(O)ccc12` [HARMOL HYDROCHLORIDE], the IC50 was > 130000 nM.

Turning to `c1ccc2c(c1)[nH]c1cnccc12` [NORHARMANE], the IC50 was > 130000 nM.

System in a further assay: not listed separately
Nature of the assay: Antiplatelet aggregation activity against arachidonic acid-induced pig platelet aggregation after 5 mins by aggregometer. In kind it is functional, cell-based. To be noted: Sus scrofa. In a few lines: as §1
For `C[C@H](N)C(=O)N1Cc2[nH]c3ccccc3c2C[C@H]1C(=O)O`, the IC50 is 24.6 nM.

Molecule `N[C@@H](Cc1ccccc1)C(=O)N1Cc2[nH]c3ccccc3c2C[C@H]1C(=O)O` had an IC50 of 28.6 nM.

In the case of `CC(C)[C@H](N)C(=O)N1Cc2[nH]c3ccccc3c2C[C@H]1C(=O)O`, the IC50 turned out to be 27.3 nM.

Molecule `N[C@@H](CO)C(=O)N1Cc2[nH]c3ccccc3c2C[C@H]1C(=O)O` showed an IC50 of 26.2 nM.

Take `N[C@@H](Cc1ccc(O)cc1)C(=O)N1Cc2[nH]c3ccccc3c2C[C@H]1C(=O)O`: the 50% inhibitory concentration (IC50) was determined as 25.2 nM.

For the molecule `C[C@@H](O)[C@H](N)C(=O)N1Cc2[nH]c3ccccc3c2C[C@H]1C(=O)O`, the IC50 came out at 24.6 nM.

The subject of a further assay is Platelet. Nature of the assay: Ratio of IC50 for thrombin-induced pig platelet aggregation to IC50 for ADP-induced pig platelet aggregation. In kind it is functional, Sus scrofa.
Conditions: not given
In a few lines: as §2
`C[C@H](N)C(=O)N1Cc2[nH]c3ccccc3c2C[C@H]1C(=O)O`: the Ratio IC50 amounted to 4.1.

In the case of `N[C@@H](Cc1ccccc1)C(=O)N1Cc2[nH]c3ccccc3c2C[C@H]1C(=O)O`, the “Ratio IC50” value is 3.1.

For `CC(C)[C@H](N)C(=O)N1Cc2[nH]c3ccccc3c2C[C@H]1C(=O)O`, the Ratio IC50 was found to be 4.2.

Turning to `N[C@@H](CO)C(=O)N1Cc2[nH]c3ccccc3c2C[C@H]1C(=O)O`, the Ratio IC50 came to 3.6.

For the molecule `N[C@@H](Cc1ccc(O)cc1)C(=O)N1Cc2[nH]c3ccccc3c2C[C@H]1C(=O)O`, the Ratio IC50 was determined as 3.7.

On to `C[C@@H](O)[C@H](N)C(=O)N1Cc2[nH]c3ccccc3c2C[C@H]1C(=O)O`, for which the Ratio IC50 was determined as 3.6.

System in the next assay: not listed separately
Put plainly: Antiplatelet aggregation activity against ADP-induced pig platelet aggregation after 5 mins by aggregometer. In kind it is functional, cell-based. Conditions: Sus scrofa. In a few lines: as §1
In the case of `C[C@H](N)C(=O)N1Cc2[nH]c3ccccc3c2C[C@H]1C(=O)O`, half-maximal inhibition (IC50) was put at 6.71 nM.

Consider `N[C@@H](Cc1ccccc1)C(=O)N1Cc2[nH]c3ccccc3c2C[C@H]1C(=O)O`, for which the IC50 came out at 9.8 nM.

Molecule `CC(C)[C@H](N)C(=O)N1Cc2[nH]c3ccccc3c2C[C@H]1C(=O)O` showed a concentration for half-maximal inhibition (IC50) of 7.8 nM.

Molecule `N[C@@H](CO)C(=O)N1Cc2[nH]c3ccccc3c2C[C@H]1C(=O)O` displayed an IC50 of 8.66 nM.

`N[C@@H](Cc1ccc(O)cc1)C(=O)N1Cc2[nH]c3ccccc3c2C[C@H]1C(=O)O` had an IC50 of 7.76 nM.

`C[C@@H](O)[C@H](N)C(=O)N1Cc2[nH]c3ccccc3c2C[C@H]1C(=O)O` displayed an IC50 of 7.81 nM.

Another assay deals with Platelet. Put plainly: Ratio of IC50 for arachidonic acid-induced pig platelet aggregation to IC50 for ADP-induced pig platelet aggregation. In kind it is functional, Sus scrofa.
Conditions: not given
An outline of the steps: as §2
With `C[C@H](N)C(=O)N1Cc2[nH]c3ccccc3c2C[C@H]1C(=O)O`, the Ratio IC50 turned out to be 3.7.

Take `N[C@@H](Cc1ccccc1)C(=O)N1Cc2[nH]c3ccccc3c2C[C@H]1C(=O)O`: the Ratio IC50 worked out at 2.9.

Take `CC(C)[C@H](N)C(=O)N1Cc2[nH]c3ccccc3c2C[C@H]1C(=O)O`: the Ratio IC50 stood at 3.5.

In the case of `N[C@@H](CO)C(=O)N1Cc2[nH]c3ccccc3c2C[C@H]1C(=O)O`, the Ratio IC50 was 3.

In the case of `N[C@@H](Cc1ccc(O)cc1)C(=O)N1Cc2[nH]c3ccccc3c2C[C@H]1C(=O)O`, the Ratio IC50 was 3.2.

In the case of `C[C@@H](O)[C@H](N)C(=O)N1Cc2[nH]c3ccccc3c2C[C@H]1C(=O)O`, the Ratio IC50 stood at 3.1.

The values are drawn from ChEMBL document CHEMBL1156185, “A class of 3S-2-aminoacyltetrahydro-beta-carboline-3-carboxylic acids: their facile synthesis, inhibition for platelet activation, and high in vivo anti-thrombotic potency” (J Med Chem, 2010).
